The compounds below were run against Transient receptor potential cation channel subfamily A member 1 (Rattus norvegicus) (UniProt Q6RI86) (assay: Agonist activity at rat TRPA1 receptor expressed in HEK293 cells assessed as increase in intracellular Ca2+ concentration by spectrofluorimetric analysis relative to allyl isothiocyanate).
Sequence of Transient receptor potential cation channel subfamily A member 1 (Rattus norvegicus) (Q6RI86 whole entry): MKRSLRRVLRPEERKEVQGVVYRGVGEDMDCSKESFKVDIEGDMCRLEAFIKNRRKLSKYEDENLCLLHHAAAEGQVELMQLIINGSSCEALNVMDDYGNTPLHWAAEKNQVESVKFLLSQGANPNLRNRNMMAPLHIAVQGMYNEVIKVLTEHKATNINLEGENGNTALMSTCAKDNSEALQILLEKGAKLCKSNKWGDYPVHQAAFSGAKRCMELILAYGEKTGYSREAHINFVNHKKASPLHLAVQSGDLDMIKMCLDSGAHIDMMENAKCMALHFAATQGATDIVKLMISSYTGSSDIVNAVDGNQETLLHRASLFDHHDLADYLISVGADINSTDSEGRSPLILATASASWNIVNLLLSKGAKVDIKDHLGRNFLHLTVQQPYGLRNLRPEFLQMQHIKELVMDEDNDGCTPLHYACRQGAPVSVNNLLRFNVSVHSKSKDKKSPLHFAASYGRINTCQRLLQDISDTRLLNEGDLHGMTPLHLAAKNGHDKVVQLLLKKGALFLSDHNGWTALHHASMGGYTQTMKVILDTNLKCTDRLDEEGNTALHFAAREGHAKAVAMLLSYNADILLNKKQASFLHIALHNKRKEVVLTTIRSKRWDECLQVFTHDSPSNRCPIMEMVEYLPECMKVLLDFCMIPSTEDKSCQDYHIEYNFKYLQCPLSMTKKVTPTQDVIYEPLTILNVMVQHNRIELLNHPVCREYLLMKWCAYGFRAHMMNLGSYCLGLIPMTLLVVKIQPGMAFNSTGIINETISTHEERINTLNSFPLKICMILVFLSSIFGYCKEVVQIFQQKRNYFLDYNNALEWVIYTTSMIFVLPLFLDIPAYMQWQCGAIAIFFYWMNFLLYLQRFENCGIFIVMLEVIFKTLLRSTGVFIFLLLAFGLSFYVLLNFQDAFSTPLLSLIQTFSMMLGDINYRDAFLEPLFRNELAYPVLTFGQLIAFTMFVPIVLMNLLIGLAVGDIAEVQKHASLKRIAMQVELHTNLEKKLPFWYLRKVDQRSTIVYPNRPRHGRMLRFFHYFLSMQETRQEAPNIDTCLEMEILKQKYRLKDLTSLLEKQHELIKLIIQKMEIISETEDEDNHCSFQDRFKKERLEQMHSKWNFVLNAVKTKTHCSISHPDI
Type: cell-based
Method in brief: (§1)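 HEK293 cells stably transfected with human TRPV1 or rat TRPA1 cDNA (pcDNA3, G-418 selection) were loaded 1 h at room temperature with Fluo-4-AM, washed and suspended in Tyrode's buffer pH 7.4. [Ca²⁺]i was read by stirred-cuvette spectrofluorimetry before and after adding test compound at various concentrations. Signal from untransfected cells was subtracted. Efficacy was taken as percent of ionomycin (4 µM) for TRPV1 and percent of allyl isothiocyanate (100 µM) for TRPA1; EC50 was also derived.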
`CN(C)C(=O)n1nnc(Cc2ccc(-c3cccc(C(N)=O)c3)cc2)n1` showed an Efficacy of under 10%. `CC(=O)c1cccc(-c2ccc(Cc3nnnn3C(=O)N(C)C)cc2)c1` was tested, and the Efficacy was under 10%. With `COC(=O)c1cccc(-c2ccc(Cc3nnn(C(=O)N(C)C)n3)cc2)c1` the Efficacy was under 10%. `CN(CCCCc1ccccc1)C(=O)n1nnc(Cc2ccc(-c3ccccc3)cc2)n1` was tested, and the Efficacy was under 10%. Work on `CN(C)C(=O)n1nnc(Cc2ccc(-c3cccc(CO)c3)cc2)n1` yielded an Efficacy of under 10%. Work on `CC(=O)c1cccc(-c2ccc(Cc3nnn(C(=O)N(C)C)n3)cc2)c1` yielded an Efficacy of under 10%. `CN(C)C(=O)n1nnnc1Cc1ccc(-c2cccc(CO)c2)cc1` was tested, and the Efficacy was under 10%. `CN(Cc1ccc2ccccc2c1)C(=O)n1nnc(Cc2ccc(-c3ccccc3)cc2)n1` was tested, and the Efficacy was under 10%.

Each compound was assayed against T1, Transient receptor potential cation channel subfamily V member 1 (Homo sapiens, UniProt Q8NER1) (assay: Antagonist activity at human TRPV1 receptor expressed in HEK293 cells assessed as inhibition of capsaicin-induced intracellular Ca2+ elevation incubated for 5 mins prior to capsaicin-stimulation by spectrofluorimetric analysis).
T1 sequence (Q8NER1 whole entry): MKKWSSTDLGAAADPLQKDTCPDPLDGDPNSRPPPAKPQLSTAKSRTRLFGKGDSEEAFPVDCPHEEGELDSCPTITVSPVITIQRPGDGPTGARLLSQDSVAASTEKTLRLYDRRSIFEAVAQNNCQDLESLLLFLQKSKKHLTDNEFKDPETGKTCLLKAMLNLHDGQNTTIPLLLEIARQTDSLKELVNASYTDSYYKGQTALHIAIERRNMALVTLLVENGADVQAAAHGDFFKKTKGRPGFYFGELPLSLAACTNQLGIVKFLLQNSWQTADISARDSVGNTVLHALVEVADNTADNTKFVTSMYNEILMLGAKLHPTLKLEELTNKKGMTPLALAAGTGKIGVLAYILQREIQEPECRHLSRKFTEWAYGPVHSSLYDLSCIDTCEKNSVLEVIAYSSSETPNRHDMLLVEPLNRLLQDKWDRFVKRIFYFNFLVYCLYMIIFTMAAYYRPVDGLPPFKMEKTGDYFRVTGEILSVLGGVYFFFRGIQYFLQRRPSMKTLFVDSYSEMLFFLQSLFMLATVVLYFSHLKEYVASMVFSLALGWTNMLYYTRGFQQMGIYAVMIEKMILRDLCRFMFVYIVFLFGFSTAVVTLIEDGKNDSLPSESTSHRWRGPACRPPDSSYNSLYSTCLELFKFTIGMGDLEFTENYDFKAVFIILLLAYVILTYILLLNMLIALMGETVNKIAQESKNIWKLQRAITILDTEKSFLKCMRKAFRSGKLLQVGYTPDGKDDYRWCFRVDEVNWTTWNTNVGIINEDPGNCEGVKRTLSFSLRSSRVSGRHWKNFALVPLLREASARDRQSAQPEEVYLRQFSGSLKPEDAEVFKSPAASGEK
Type: cell-based
Method in brief: (§2)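 Fluo-4-loaded HEK293 cells stably expressing human TRPV1 or rat TRPA1, in Tyrode's buffer pH 7.4, received test compound in the cuvette 5 min before agonist: capsaicin 0.1 µM for TRPV1, AITC 100 µM for TRPA1. The [Ca²⁺]i rise with agonist alone was set to 100%. IC50 came from a variable-slope sigmoidal fit. Untransfected-cell signal was subtracted.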
For `CN(C)C(=O)n1nnc(Cc2ccc(-c3cccc(C(N)=O)c3)cc2)n1`, the IC50 was 91.8 µM. `CC(=O)c1cccc(-c2ccc(Cc3nnnn3C(=O)N(C)C)cc2)c1` gave an IC50 of over 100 µM. Work on `COC(=O)c1cccc(-c2ccc(Cc3nnn(C(=O)N(C)C)n3)cc2)c1` yielded an IC50 of over 100 µM. Compound `CN(CCCCc1ccccc1)C(=O)n1nnc(Cc2ccc(-c3ccccc3)cc2)n1` has an IC50 of 47.6 µM. `CN(C)C(=O)n1nnc(Cc2ccc(-c3cccc(CO)c3)cc2)n1` showed an IC50 of over 100 µM. With `CC(=O)c1cccc(-c2ccc(Cc3nnn(C(=O)N(C)C)n3)cc2)c1` the IC50 was over 100 µM. `CN(C)C(=O)n1nnnc1Cc1ccc(-c2cccc(CO)c2)cc1` gave an IC50 of over 100 µM. Compound `CN(Cc1ccc2ccccc2c1)C(=O)n1nnc(Cc2ccc(-c3ccccc3)cc2)n1` has an IC50 of 4.5 µM.

The compounds below were run against T1, Transient receptor potential cation channel subfamily V member 1 (assay: Agonist activity at human TRPV1 receptor expressed in HEK293 cells assessed as increase in intracellular Ca2+ concentration by spectrofluorimetric analysis).
Type: cell-based
Method in brief: as §1
`CN(CCCCc1ccccc1)C(=O)n1nnc(Cc2ccc(-c3ccccc3)cc2)n1` was tested, and the EC50 was 1.7 µM. `CN(Cc1ccc2ccccc2c1)C(=O)n1nnc(Cc2ccc(-c3ccccc3)cc2)n1` gave an EC50 of 11.9 µM.

The compounds below were run against T1, Transient receptor potential cation channel subfamily V member 1 (assay: Agonist activity at human TRPV1 receptor expressed in HEK293 cells assessed as increase in intracellular Ca2+ concentration by spectrofluorimetric analysis relative to ionomycin).
Type: cell-based
Method in brief: as §1
Compound `CN(C)C(=O)n1nnc(Cc2ccc(-c3cccc(C(N)=O)c3)cc2)n1` has an Efficacy of under 10%. With `CC(=O)c1cccc(-c2ccc(Cc3nnnn3C(=O)N(C)C)cc2)c1` the Efficacy was under 10%. `COC(=O)c1cccc(-c2ccc(Cc3nnn(C(=O)N(C)C)n3)cc2)c1` was tested, and the Efficacy was under 10%. `CN(CCCCc1ccccc1)C(=O)n1nnc(Cc2ccc(-c3ccccc3)cc2)n1` showed an Efficacy of 15.9%. For `CN(C)C(=O)n1nnc(Cc2ccc(-c3cccc(CO)c3)cc2)n1`, the Efficacy was under 10%. With `CC(=O)c1cccc(-c2ccc(Cc3nnn(C(=O)N(C)C)n3)cc2)c1` the Efficacy was under 10%. `CN(C)C(=O)n1nnnc1Cc1ccc(-c2cccc(CO)c2)cc1` was tested, and the Efficacy was under 10%. Work on `CN(Cc1ccc2ccccc2c1)C(=O)n1nnc(Cc2ccc(-c3ccccc3)cc2)n1` yielded an Efficacy of 36.1%.

The compounds below were run against T2, Monoglyceride lipase (Homo sapiens, UniProt Q99685) (assay: Inhibition of MAGL (unknown origin) expressed in African green monkey COS7 cell cytosolic fraction assessed as [3H]2-AG hydrolysis to [3H]arachidonic acid after 20 mins by beta counting analysis).
T2 sequence (Q99685 whole entry): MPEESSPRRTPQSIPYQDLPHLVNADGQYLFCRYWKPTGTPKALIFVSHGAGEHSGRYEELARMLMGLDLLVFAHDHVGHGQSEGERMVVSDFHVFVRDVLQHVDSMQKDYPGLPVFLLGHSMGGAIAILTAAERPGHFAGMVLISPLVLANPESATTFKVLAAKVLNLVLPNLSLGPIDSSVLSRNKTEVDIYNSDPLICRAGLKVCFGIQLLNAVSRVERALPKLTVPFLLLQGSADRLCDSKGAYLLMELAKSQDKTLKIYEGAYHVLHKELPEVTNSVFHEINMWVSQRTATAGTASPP
Parameters: species or system COS-7
Compound `CC(=O)c1cccc(-c2ccc(Cc3nnnn3C(=O)N(C)C)cc2)c1` has an IC50 of over 1 µM.

The compounds below were run against T3, Fatty-acid amide hydrolase 1 (Rattus norvegicus, UniProt P97612) (assay: Inhibition of FAAH in rat brain membranes assessed as [14C]AEA hydrolysis to [14C]Ethanolamine after 30 mins by scintillation counting analysis).
T3 sequence (P97612 whole entry): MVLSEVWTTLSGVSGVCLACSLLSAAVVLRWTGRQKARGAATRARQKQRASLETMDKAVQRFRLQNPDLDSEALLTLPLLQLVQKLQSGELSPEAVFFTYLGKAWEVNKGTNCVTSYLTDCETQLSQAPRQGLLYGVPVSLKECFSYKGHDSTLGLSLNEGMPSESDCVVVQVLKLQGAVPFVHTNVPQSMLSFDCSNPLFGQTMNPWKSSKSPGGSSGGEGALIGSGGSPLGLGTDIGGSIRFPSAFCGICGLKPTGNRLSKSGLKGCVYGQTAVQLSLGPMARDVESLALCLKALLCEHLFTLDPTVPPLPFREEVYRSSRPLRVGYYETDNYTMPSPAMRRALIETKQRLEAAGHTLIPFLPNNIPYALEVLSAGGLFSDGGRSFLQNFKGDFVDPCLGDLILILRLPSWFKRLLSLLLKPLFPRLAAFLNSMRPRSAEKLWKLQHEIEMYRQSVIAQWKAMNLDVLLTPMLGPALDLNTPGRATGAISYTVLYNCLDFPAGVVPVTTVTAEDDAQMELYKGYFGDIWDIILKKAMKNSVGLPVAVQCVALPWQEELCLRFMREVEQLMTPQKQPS
Type: cell membranes
Method in brief: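 Rat brain membranes were incubated with [¹⁴C]AEA in 50 mM Tris-HCl pH 9 for 30 min at 37 °C. Released [¹⁴C]ethanolamine in the aqueous phase was counted by scintillation after CHCl₃/CH₃OH 2/1 extraction. IC50 was the concentration giving 50% inhibition.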
For `CN(C)C(=O)n1nnc(Cc2ccc(-c3cccc(C(N)=O)c3)cc2)n1`, the IC50 was 0.0071 µM. In the case of `CC(=O)c1cccc(-c2ccc(Cc3nnnn3C(=O)N(C)C)cc2)c1`, the IC50 is reported as 0.0147 µM. Compound `COC(=O)c1cccc(-c2ccc(Cc3nnn(C(=O)N(C)C)n3)cc2)c1` has an IC50 of 0.0123 µM. Compound `CN(CCCCc1ccccc1)C(=O)n1nnc(Cc2ccc(-c3ccccc3)cc2)n1` has an IC50 of 0.0116 µM. Work on `CN(C)C(=O)n1nnc(Cc2ccc(-c3cccc(CO)c3)cc2)n1` yielded an IC50 of 0.0107 µM. `CC(=O)c1cccc(-c2ccc(Cc3nnn(C(=O)N(C)C)n3)cc2)c1` gave an IC50 of 0.0342 µM. Work on `CN(C)C(=O)n1nnnc1Cc1ccc(-c2cccc(CO)c2)cc1` yielded an IC50 of 0.0106 µM. In the case of `CN(Cc1ccc2ccccc2c1)C(=O)n1nnc(Cc2ccc(-c3ccccc3)cc2)n1`, the IC50 is reported as 0.0169 µM.

Each compound was assayed against Transient receptor potential cation channel subfamily A member 1 (Rattus norvegicus, UniProt Q6RI86) (assay: Antagonist activity at rat TRPA1 receptor expressed in HEK293 cells assessed as inhibition of allyl isothiocyanate-induced intracellular Ca2+ elevation incubated for 5 mins prior to allyl isothiocyanate-stimulation by spectrofluorimetric analysis).
Sequence of Transient receptor potential cation channel subfamily A member 1 (Q6RI86 whole entry): as the sequence (Q6RI86 whole entry) above
Type: cell-based
Method in brief: as §2
`CN(C)C(=O)n1nnc(Cc2ccc(-c3cccc(C(N)=O)c3)cc2)n1` was tested, and the IC50 was 83.1 µM. `CC(=O)c1cccc(-c2ccc(Cc3nnnn3C(=O)N(C)C)cc2)c1` was tested, and the IC50 was over 100 µM. In the case of `COC(=O)c1cccc(-c2ccc(Cc3nnn(C(=O)N(C)C)n3)cc2)c1`, the IC50 is reported as 91.2 µM. Compound `CN(CCCCc1ccccc1)C(=O)n1nnc(Cc2ccc(-c3ccccc3)cc2)n1` has an IC50 of 92.1 µM. `CN(C)C(=O)n1nnc(Cc2ccc(-c3cccc(CO)c3)cc2)n1` showed an IC50 of over 100 µM. `CC(=O)c1cccc(-c2ccc(Cc3nnn(C(=O)N(C)C)n3)cc2)c1` showed an IC50 of 97.2 µM. `CN(C)C(=O)n1nnnc1Cc1ccc(-c2cccc(CO)c2)cc1` showed an IC50 of over 100 µM. `CN(Cc1ccc2ccccc2c1)C(=O)n1nnc(Cc2ccc(-c3ccccc3)cc2)n1` was tested, and the IC50 was 24.3 µM.

Reference: ChEMBL document CHEMBL2375292, “Biaryl tetrazolyl ureas as inhibitors of endocannabinoid metabolism: modulation at the N-portion and distal phenyl ring” (Eur J Med Chem, 2013)
